Like-named read-outs stand apart in the source and are kept apart here.
Key:
SV2A [1] = details: [^3H]UCB-J competitive binding, rat whole brain; cited from earlier work
SV2A [2] = details: rat brain homogenate; cited from earlier work
SV2A [3] = molecular target: T1, SV2A (Mus musculus, UniProt Q9JIS5); type: binding
Summary of the method: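 Mouse brain homogenate in 50 mM Tris-HCl with 2 mM MgCl2, pH 7.4, at 0.01 mg protein per well. Unlabelled ligand added from standard solutions of 0.1–50,000 nM, plus radioligand (~0.074 MBq, 2.3 nM). Shaken at 37 °C for 30 min, filters washed twice with buffer, then gamma counted. Binding expressed as pmol/mg protein. Nonspecific binding defined with 0.05 mM unlabelled ligand. Specific binding plotted against log total (hot + cold) ligand concentration.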

SV2A [4] = molecular target: T1, SV2A; type: binding; remark: listed apart in the source
SV2A [5] = molecular target: T1, SV2A; test: Dynamic small animal PET imaging of mouse brain with [^18F]SynVesT-1; type: in vivo
Summary of the method: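 Female WT (C57BL/6J) and APP/PS1 mice, 88 ± 4 weeks, n = 3 each, under 1.5–2.5% isoflurane on a heating pad. Radiotracer given as an i.v. lateral tail-vein bolus (10.28 ± 3.74 MBq in 0.1 mL). Baseline emission data acquired 0–90 min p.i. on small-animal PET/CT. OSEM3D/MAP reconstruction with decay, attenuation, scatter, normalization and randoms corrections. Images co-registered to mouse brain atlas space for regional time-activity curves.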

[6] = system: SV2A binding in the hippocampus; details: APP/PS1 mice vs WT, [^11C]UCB-J PET; cited from earlier work
[7] = rodent brain, from time-activity curves

T1 sequence (Q9JIS5 whole entry): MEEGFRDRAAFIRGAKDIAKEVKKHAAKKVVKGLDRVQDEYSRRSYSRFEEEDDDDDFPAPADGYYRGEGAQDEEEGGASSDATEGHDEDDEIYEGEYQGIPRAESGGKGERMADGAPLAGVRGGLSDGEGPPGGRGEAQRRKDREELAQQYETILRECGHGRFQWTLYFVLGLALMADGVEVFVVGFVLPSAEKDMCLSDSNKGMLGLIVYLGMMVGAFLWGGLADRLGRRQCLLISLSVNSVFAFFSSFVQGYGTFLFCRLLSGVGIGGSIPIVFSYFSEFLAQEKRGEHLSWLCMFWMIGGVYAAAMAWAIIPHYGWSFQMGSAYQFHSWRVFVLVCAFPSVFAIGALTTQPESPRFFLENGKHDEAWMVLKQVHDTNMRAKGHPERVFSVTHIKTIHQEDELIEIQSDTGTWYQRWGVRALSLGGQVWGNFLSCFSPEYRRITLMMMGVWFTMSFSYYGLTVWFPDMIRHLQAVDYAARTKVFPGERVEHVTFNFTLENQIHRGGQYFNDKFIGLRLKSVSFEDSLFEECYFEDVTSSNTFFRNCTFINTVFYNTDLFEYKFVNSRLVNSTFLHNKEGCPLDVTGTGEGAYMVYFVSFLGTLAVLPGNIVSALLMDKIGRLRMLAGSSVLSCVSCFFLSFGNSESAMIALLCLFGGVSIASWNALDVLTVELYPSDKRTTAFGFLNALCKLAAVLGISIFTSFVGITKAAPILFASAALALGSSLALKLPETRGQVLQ

Compound: Cc1cnccc1CN1C[C@@H](c2cc(F)cc(F)c2)CC1=O [SynVesT-1]
- Ki (SV2A [1]): 2.2 nM

Compound: Cc1cnccc1CN1C[C@@H](c2cc(F)c(F)c(F)c2)CC1=O [UCB-J]
- Kd (SV2A [2]): 2.6 ± 0.25 nM

Compound: Cc1cnccc1CN1C[C@@H](c2cc(F)cc(F)c2)CC1=O [[^18F]SynVesT-1, (R)-4-(3-Fluoro-5-(fluoro-^18F)phenyl)-1-((3-methylpyridin-4-yl)methyl)pyrrolidin-2-one]
- Kd (SV2A [3]; mouse brain homogenate, 37 °C, 30 min, Kd=Ki=IC50−[radioligand]): 19.6 ± 1.38 nM
- Kd (SV2A [4]; WT mouse brain sections, nonspecific binding with 1 mM levetiracetam): 9.8 ± 1.7 nM

Compound: Cc1cnccc1CN1C[C@@H](c2cc(F)cc([18F])c2)CC1=O [[^18F]SynVesT-1, (R)-4-(3-Fluoro-5-(fluoro-^18F)phenyl)-1-((3-methylpyridin-4-yl)methyl)pyrrolidin-2-one]
- Bmax (SV2A [3]; mouse brain homogenate): 4.54 pmol/mg protein
- Bmax (range over homologous competitive and autoradiographic saturation assays) (SV2A [3]; rodent brain tissue): 4.5–18 pmol/mg protein
- Bmax (SV2A [4]; WT mouse brain sections): 1.8 ± 0.1 pmol/mg of brain tissue
- Bmax (SV2A [4]; WT mouse brain sections, assuming 10% of brain tissue is protein): 18 ± 1 pmol/mg protein
- Radioligand concentration at which total binding appeared to saturate (SV2A [4]; mouse brain sections): above 25 nM
- Time of peak of brain time-activity curves (SV2A [5]; WT and APP/PS1 mice, i.v. bolus, 0–90 min scan): ≤ 20 min p.i.
- BBB penetration (SV2A [5]; [7]): efficient BBB penetration
- Binding kinetics in brain (SV2A [5]; [7]): reversible binding kinetics

Compound: CN1CCN(CCOc2cc(OC3CCOCC3)c3c(Nc4c(Cl)ccc5c4OCO5)ncnc3c2)CC1 [saracatinib]
- Effect of treatment on decreased hippocampal SV2A binding [6]: restored to the same level as the WT mice

From PMC8105262 (Molecular imaging and biology, 2020)
